Measurements as given in ChEMBL document CHEMBL4387720, “Lead generation of 1,2-dithiolanes as exon 19 and exon 21 mutant EGFR tyrosine kinase inhibitors” (Bioorg Med Chem Lett, 2019).
pIC50, pKd: −log10 of the molar value.

Assays:
[1] = biological target: T1, Epidermal growth factor receptor (Homo sapiens, UniProt P00533); test: Inhibition of probe binding to wild type EGFR (unknown origin) using rabbit reticulate lysate system after 1 hr by luminescence assay
[2] = biological target: Receptor tyrosine-protein kinase erbB-2 (Homo sapiens, UniProt P04626); test: Inhibition of probe binding to HER2 (unknown origin) using rabbit reticulate lysate system after 1 hr by luminescence assay
Sequence of Receptor tyrosine-protein kinase erbB-2 (P04626 whole entry): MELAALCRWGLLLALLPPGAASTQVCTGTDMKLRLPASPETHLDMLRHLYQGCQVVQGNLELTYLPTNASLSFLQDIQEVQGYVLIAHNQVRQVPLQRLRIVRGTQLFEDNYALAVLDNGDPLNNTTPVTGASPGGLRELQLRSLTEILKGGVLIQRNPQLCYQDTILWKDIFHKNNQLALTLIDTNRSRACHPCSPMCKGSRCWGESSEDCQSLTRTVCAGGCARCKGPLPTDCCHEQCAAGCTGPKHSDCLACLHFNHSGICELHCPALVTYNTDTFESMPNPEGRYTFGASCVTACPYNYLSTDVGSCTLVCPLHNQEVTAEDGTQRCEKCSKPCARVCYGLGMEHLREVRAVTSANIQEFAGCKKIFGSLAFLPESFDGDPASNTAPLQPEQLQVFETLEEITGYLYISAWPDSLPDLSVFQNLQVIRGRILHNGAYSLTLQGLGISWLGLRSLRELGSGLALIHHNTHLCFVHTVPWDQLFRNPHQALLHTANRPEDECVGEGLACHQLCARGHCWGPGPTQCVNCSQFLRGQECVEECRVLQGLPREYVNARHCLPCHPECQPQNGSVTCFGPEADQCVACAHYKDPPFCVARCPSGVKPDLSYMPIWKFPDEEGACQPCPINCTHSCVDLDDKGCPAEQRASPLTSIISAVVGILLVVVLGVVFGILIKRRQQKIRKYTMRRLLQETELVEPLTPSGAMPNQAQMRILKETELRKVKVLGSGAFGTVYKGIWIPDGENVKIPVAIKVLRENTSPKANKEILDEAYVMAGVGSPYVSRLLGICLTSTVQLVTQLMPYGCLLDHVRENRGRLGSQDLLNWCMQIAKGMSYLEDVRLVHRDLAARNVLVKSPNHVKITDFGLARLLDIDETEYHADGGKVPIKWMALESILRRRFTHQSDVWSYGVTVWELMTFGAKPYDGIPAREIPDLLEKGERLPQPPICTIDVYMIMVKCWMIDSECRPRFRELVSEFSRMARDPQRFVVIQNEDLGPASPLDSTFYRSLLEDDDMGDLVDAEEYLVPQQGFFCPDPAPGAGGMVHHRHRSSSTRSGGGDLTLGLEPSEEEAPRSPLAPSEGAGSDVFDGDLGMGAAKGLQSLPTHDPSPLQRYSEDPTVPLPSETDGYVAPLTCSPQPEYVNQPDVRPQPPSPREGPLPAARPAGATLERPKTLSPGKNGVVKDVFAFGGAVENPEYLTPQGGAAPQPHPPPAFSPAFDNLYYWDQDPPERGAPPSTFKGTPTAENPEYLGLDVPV
Outline: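 Homogeneous competition binding in rabbit reticulocyte lysate with kinase expressed in the lysate. IC50 taken from a ten-point dose-response curve; value is the average of triplicate experiments.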

CCRF-CEM = test: cells; assay type: functional; details: Homo sapiens, 48 h
MOLT-4 [3] = test: Cytotoxicity against human MOLT4 cells assessed as reduction in measured protein incubated for 48 hrs by SRB assay; assay type: functional; details: MOLT-4, 48 h, read-out: LC50 (the source's name)
Outline: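 Tested in the NCI-60 panel with a five-dose response curve, each value the mean of 2 experiments.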

A549 = test: Therapeutic index, ratio of LC50 for human A549 cells to GI50 for human A549 cells; assay type: functional
Outline: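 NCI-60 panel cell growth assay. Five-point dose-response curves; each value is the average of 2 experiments. […] Therapeutic index is calculated as LC50/GI50.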

MOLT-4 [4] = test: Therapeutic index, ratio of LC50 for human MOLT4 cells to GI50 for human MOLT4 cells; assay type: functional
Outline: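 NCI-60 panel screen using five-dose response curves, each value an average of 2 experiments. […] The therapeutic index is calculated as LC50/GI50 for the same cell line.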

[5] = biological target: Epidermal growth factor receptor (Homo sapiens, UniProt P00533, L858R); test: Binding affinity to human partial length EGFR L858R mutant (R669 to V1011 residues) expressed in bacterial expression system by kinomescan assay
Outline: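 Competition binding against an immobilized active-site-directed ligand; bound kinase quantified by qPCR of its DNA tag. Kd taken from duplicate 11-point dose-response curves.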

[6] = biological target: Epidermal growth factor receptor (Homo sapiens, UniProt P00533, G719C); test: Binding affinity to human partial length EGFR G719C mutant (R669 to V1011 residues) expressed in bacterial expression system by KinomeScan assay
Outline: (§1)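 Competition binding against an immobilized active-site-directed ligand. Bound kinase is quantified by qPCR of its DNA tag. Kd values come from duplicate 11-point dose-response curves.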

[7] = biological target: Epidermal growth factor receptor (Homo sapiens, UniProt P00533, S752-I759DEL); test: Binding affinity to human partial length EGFR S752-I759 deletion mutant expressed in bacterial expression system by KinomeScan assay; outline: as §1
[8] = biological target: Epidermal growth factor receptor (Homo sapiens, UniProt P00533, E746-A750DEL); test: Binding affinity to human partial length EGFR E746-A750 deletion mutant expressed in bacterial expression system by KinomeScan assay; outline: as §1
Sequence of Epidermal growth factor receptor (Homo sapiens, UniProt P00533, E746-A750DEL) (P00533 whole entry E746-A750del, looked up, the tested form may be a part): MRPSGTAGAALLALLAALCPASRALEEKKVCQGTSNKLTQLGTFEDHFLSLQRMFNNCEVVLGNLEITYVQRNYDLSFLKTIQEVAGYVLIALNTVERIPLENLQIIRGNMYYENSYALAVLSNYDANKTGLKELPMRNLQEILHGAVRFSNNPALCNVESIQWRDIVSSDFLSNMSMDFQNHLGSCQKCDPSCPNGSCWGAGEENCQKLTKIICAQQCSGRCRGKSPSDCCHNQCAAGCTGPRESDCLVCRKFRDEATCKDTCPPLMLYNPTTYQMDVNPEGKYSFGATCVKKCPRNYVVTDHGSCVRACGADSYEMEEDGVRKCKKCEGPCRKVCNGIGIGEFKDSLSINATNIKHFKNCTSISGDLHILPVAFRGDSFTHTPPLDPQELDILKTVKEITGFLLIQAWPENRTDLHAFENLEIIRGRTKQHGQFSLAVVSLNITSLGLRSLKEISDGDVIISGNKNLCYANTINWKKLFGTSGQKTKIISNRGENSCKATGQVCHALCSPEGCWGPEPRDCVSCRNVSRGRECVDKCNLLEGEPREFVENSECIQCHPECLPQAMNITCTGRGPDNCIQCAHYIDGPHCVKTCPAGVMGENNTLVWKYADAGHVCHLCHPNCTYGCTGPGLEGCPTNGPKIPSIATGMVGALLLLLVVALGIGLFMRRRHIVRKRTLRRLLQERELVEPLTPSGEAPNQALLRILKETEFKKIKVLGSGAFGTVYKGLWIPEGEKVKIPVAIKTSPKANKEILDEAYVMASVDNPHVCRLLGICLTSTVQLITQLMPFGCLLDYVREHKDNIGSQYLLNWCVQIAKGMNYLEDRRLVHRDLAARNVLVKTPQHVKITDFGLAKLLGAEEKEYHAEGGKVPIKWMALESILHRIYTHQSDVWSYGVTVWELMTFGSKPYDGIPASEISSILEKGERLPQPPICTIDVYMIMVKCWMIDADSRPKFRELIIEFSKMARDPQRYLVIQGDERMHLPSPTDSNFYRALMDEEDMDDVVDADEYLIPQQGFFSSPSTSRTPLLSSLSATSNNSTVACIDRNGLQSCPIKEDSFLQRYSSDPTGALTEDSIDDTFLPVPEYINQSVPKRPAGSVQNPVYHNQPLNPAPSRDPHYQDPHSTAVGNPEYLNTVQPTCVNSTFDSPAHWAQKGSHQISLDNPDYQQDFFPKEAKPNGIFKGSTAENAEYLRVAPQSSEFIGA

[9] = biological target: T1, Epidermal growth factor receptor; test: Binding affinity to human partial length wild type EGFR (R669 to V1011 residues) expressed in bacterial expression system by kinomescan assay; outline: as §1
Cytochrome P450 2B6 = Cytochrome P450 2B6 (Homo sapiens, UniProt P20813); test: Inhibition of CYP2B6 (unknown origin); assay type: ADME
Sequence of Cytochrome P450 2B6 (P20813 whole entry): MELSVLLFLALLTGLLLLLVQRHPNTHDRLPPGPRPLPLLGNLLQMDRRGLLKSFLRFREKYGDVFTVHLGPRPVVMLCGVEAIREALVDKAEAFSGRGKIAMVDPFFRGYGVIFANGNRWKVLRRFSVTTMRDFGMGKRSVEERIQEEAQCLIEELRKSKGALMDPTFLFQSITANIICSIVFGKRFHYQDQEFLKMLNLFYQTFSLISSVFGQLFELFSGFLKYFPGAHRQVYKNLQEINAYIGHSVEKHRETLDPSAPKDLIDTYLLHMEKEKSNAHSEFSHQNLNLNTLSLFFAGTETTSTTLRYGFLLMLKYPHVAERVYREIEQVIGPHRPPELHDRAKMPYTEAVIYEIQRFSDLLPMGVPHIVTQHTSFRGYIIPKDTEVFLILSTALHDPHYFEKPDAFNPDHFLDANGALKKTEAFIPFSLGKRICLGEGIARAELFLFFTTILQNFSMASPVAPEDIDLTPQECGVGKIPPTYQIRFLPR

Cytochrome P450 2C8 = Cytochrome P450 2C8 (Homo sapiens, UniProt P10632); test: Inhibition of CYP2C8 (unknown origin); assay type: ADME
Sequence of Cytochrome P450 2C8 (P10632 whole entry): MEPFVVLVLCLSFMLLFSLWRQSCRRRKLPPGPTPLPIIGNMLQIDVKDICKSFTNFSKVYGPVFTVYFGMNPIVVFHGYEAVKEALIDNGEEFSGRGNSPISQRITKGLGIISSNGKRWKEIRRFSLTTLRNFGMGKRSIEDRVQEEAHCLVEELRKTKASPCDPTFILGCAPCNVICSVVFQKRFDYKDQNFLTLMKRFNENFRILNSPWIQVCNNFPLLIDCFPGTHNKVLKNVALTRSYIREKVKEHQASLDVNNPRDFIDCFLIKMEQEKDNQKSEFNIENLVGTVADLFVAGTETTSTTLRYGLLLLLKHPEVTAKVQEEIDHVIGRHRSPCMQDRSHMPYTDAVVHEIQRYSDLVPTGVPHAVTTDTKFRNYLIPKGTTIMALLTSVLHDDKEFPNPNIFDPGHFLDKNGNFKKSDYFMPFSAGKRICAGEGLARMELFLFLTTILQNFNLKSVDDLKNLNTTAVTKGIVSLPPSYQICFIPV

[10] = Half life in rat S9 fraction; assay type: ADME, subcellular

T1 sequence (P00533 whole entry): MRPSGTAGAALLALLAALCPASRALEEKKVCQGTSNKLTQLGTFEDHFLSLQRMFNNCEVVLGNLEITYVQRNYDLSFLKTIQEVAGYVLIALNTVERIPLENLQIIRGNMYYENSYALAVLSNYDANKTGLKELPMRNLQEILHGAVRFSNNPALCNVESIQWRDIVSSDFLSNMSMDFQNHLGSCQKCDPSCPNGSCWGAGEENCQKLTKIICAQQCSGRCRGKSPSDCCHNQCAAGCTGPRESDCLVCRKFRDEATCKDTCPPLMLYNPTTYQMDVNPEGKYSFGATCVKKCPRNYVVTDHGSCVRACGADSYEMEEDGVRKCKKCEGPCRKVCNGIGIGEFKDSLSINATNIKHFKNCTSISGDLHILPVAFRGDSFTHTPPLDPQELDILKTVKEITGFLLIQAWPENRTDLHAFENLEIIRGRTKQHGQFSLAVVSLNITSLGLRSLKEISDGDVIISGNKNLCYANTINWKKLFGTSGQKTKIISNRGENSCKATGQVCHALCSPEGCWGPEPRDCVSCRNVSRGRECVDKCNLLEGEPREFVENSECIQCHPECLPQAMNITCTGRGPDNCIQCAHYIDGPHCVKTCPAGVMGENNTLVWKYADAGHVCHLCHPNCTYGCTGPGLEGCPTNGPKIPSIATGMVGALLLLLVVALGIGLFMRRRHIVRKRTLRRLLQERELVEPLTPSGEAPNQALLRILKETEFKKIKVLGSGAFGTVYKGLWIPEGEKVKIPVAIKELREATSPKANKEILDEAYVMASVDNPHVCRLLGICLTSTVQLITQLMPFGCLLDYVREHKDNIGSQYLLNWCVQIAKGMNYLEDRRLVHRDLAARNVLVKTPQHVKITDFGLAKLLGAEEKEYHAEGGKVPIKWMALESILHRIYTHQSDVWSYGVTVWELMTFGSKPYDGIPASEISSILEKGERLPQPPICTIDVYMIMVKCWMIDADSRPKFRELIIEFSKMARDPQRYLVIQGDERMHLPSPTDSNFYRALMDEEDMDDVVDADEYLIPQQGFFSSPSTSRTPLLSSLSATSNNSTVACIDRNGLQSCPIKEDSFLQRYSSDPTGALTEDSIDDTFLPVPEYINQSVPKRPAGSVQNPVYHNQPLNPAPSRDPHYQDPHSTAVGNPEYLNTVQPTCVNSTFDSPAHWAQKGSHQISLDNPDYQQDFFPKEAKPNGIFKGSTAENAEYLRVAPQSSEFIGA

CCOc1cc2ncc(C#N)c(Nc3ccc(OCc4cccc(F)c4)c(Cl)c3)c2cc1NC(=O)CC1CCSS1 (centres undefined)
pIC50 [1]: 6.92
pIC50 [2]: 6.80
GI50 (CCRF-CEM): 0.15 µM
CC50 (MOLT-4 [3]): > 25 µM
TI (A549): 6.2
TI (MOLT-4 [4]): >156
pKd [5]: 8.02
pKd [6]: 8.24
pKd [7]: 8.00
pKd [8]: 7.32
pKd [9]: 6.92
pIC50 (Cytochrome P450 2B6): < 4.30
pIC50 (Cytochrome P450 2C8): < 4.30
half-life [10]: > 1 h
